Data reported in ChEMBL document CHEMBL2380254, “Optimization of tocotrienols as antiproliferative and antimigratory leads” (Eur J Med Chem, 2013).

Tests used:
Format in all cases: functional
MDA-MB-468 [1] = assay: Growth inhibition of human MDA-MB-468 cells assessed as cell growth at 10 uM after 48 hrs by sulforhodamine B assay; details: MDA-MB-468, 48 h, read-out: Activity
How it was run: (§1)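 Single-dose NCI-60 screen: adherent cells in RPMI 1640 with 5% FBS were exposed to 10 µM for 48 h at 37 °C after a 24 h preincubation. They were fixed in situ with cold TCA (10% final), stained with 0.4% SRB in 1% acetic acid, solubilized in 10 mM Tris base, and read at 515 nm. Percent growth was taken relative to time-zero and control plates.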

SF-539 = assay: Growth inhibition of human SF539 cells after 48 hrs by sulforhodamine B assay; details: SF-539, 48 h
How it was run: (§2)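 NCI-60 panel cells grown in RPMI 1640 with 5% FBS and 2 mM L-glutamine, seeded at 5000–40,000 cells/well and preincubated 24 h. Five 10-fold dilutions (0.001–100 µM) from DMSO stocks were added for 48 h at 37 °C. Adherent cells were fixed with cold TCA (10% final) for 60 min at 4 °C, stained with 0.4% SRB, and read at 515 nm. GI50 was set where 100×(T−T0)/(C−T0)=50.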

MDA-MB-468 [2] = assay: Growth inhibition of human MDA-MB-468 cells after 48 hrs by sulforhodamine B assay; details: MDA-MB-468, 48 h; how it was run: as §2
PC-3 = assay: Growth inhibition of human PC3 cells after 48 hrs by sulforhodamine B assay; details: PC-3, 48 h; how it was run: as §2
T47D = assay: Growth inhibition of human T47D cells after 48 hrs by sulforhodamine B assay
How it was run: (§3)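 NCI-60 five-dose screen. Cells were grown in RPMI 1640 with 5% FBS and 2 mM L-glutamine, plated at 5000–40,000 cells/well and incubated 24 h before dosing, with T0 plates TCA-fixed. DMSO stocks were diluted to doses of […] and exposed 48 h at 37 °C, 5% CO2. Cells were fixed with cold TCA (final 10%, 60 min, 4 °C), stained with 0.4% SRB in 1% acetic acid for 10 min, solubilized in 10 mM trizma base and read at 515 nm. GI50 is where 100×(T−T0)/(C−T0)=50.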

786-0 [3] = assay: Growth inhibition of human 786-0 cells assessed as cell growth at 10 uM after 48 hrs by sulforhodamine B assay; details: 786-0, 48 h, read-out: Activity
How it was run: (§4)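 NCI-60 single-dose screen at 10 µM: cells in RPMI 1640 with 5% FBS, preincubated 24 h, then exposed 48 h at 37 °C. TCA fixation (16% final for suspension cells), SRB staining, absorbance 515 nm. Percent growth relative to time-zero and untreated control plates; negative values indicate cell kill.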

NCI-H522 = assay: Growth inhibition of human NCI-H522 cells assessed as cell growth at 10 uM after 48 hrs by sulforhodamine B assay; details: NCI-H522, 48 h, read-out: Activity; how it was run: as §1
SK-MEL-28 = assay: Growth inhibition of human SK-MEL-28 cells assessed as cell growth at 10 uM after 48 hrs by sulforhodamine B assay; details: SK-MEL-28, 48 h, read-out: Activity; how it was run: as §1
ACHN = assay: Growth inhibition of human ACHN cells assessed as cell growth at 10 uM after 48 hrs by sulforhodamine B assay; details: read-out: Activity; how it was run: as §4
A498 = assay: Growth inhibition of human A498 cells after 48 hrs by sulforhodamine B assay; details: A498, 48 h
How it was run: (§5)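 NCI-60 screen: cells in RPMI 1640 with 5% FBS and 2 mM glutamine, 5000–40,000 cells/well, preincubated 24 h. Five concentrations (10-fold dilutions; 100 to 0.001 µM) applied for 48 h at 37 °C. TCA fixation, SRB stain, absorbance at 515 nm. Time-zero plates included; GI50 where 100×(T−T0)/(C−T0)=50.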

LOX IMVI = assay: Growth inhibition of human LOXIMVI cells assessed as cell growth at 10 uM after 48 hrs by sulforhodamine B assay; details: read-out: Activity; how it was run: as §4
KM12 = assay: Growth inhibition of human KM12 cells after 48 hrs by sulforhodamine B assay; details: KM12, 48 h; how it was run: as §5
SF-268 = assay: Growth inhibition of human SF268 cells assessed as cell growth at 10 uM after 48 hrs by sulforhodamine B assay; details: SF-268, 48 h, read-out: Activity; how it was run: as §1
SNB-75 = assay: Growth inhibition of human SNB75 cells assessed as cell growth at 10 uM after 48 hrs by sulforhodamine B assay; details: SNB-75, 48 h, read-out: Activity
How it was run: (§6)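 Single-dose NCI-60 test at 10 µM. Cells were grown in RPMI 1640 with 5% FBS and 2 mM L-glutamine, preincubated 24 h, with T0 plates TCA-fixed. Exposure was 48 h at 37 °C, 5% CO2. Cells were fixed with cold TCA (final 10%, 4 °C, 60 min), stained with SRB and read at 515 nm. Percent growth was taken relative to T0 and untreated control; negative values denote cell kill.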

RPMI-8226 = assay: Growth inhibition of human RPMI8226 cells after 48 hrs by sulforhodamine B assay; details: RPMI-8226, 48 h
How it was run: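 NCI-60 suspension lines in RPMI 1640 with 5% FBS and 2 mM L-glutamine, preincubated 24 h. A five-concentration 10-fold series (0.001–100 µM) was given for 48 h at 37 °C. Settled cells were fixed with 80% TCA (16% final), stained with SRB, and read at 515 nm. GI50 was taken where 100×(T−T0)/(C−T0)=50, with T0 plates fixed at drug addition.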

NCI-H23 = assay: Growth inhibition of human NCI-H23 cells after 48 hrs by sulforhodamine B assay; details: NCI-H23, 48 h; how it was run: as §2
OVCAR-5 [4] = assay: Growth inhibition of human OVCAR5 cells assessed as cell growth at 10 uM after 48 hrs by sulforhodamine B assay; details: OVCAR-5, 48 h, read-out: Activity; how it was run: as §1
UACC-257 = assay: Growth inhibition of human UACC257 cells assessed as cell growth at 10 uM after 48 hrs by sulforhodamine B assay; details: UACC-257, 48 h, read-out: Activity; how it was run: as §6
SK-MEL-5 = assay: Growth inhibition of human SK-MEL-5 cells assessed as cell growth at 10 uM after 48 hrs by sulforhodamine B assay; details: SK-MEL-5, 48 h, read-out: Activity; how it was run: as §1
UACC-62 = assay: Growth inhibition of human UACC62 cells assessed as cell growth at 10 uM after 48 hrs by sulforhodamine B assay; details: UACC-62, 48 h, read-out: Activity; how it was run: as §6
HCT-15 = assay: Growth inhibition of human HCT15 cells assessed as cell growth at 10 uM after 48 hrs by sulforhodamine B assay; details: HCT-15, 48 h, read-out: Activity; how it was run: as §4
TK-10 = assay: Growth inhibition of human TK10 cells after 48 hrs by sulforhodamine B assay; details: TK-10, 48 h; how it was run: as §3
786-0 [5] = assay: Growth inhibition of human 786-0 cells after 48 hrs by sulforhodamine B assay; details: 786-0, 48 h; how it was run: as §5
OVCAR-5 [6] = assay: Growth inhibition of human OVCAR5 cells after 48 hrs by sulforhodamine B assay; details: OVCAR-5, 48 h; how it was run: as §2

Row | SMILES | growth at 10 µM (MDA-MB-468 [1]) | GI50 (SF-539) | GI50 (MDA-MB-468 [2]) | GI50 (PC-3) | GI50 (T47D) | growth at 10 µM (786-0 [3]) | growth at 10 µM (NCI-H522) | growth at 10 µM (SK-MEL-28) | growth at 10 µM (ACHN) | GI50 (A498) | growth at 10 µM (LOX IMVI) | GI50 (KM12) | growth at 10 µM (SF-268) | growth at 10 µM (SNB-75) | GI50 (RPMI-8226) | GI50 (NCI-H23) | growth at 10 µM (OVCAR-5 [4]) | growth at 10 µM (UACC-257) | growth at 10 µM (SK-MEL-5) | growth at 10 µM (UACC-62) | other results
1 | CC(C)=CCC/C(C)=C/CC/C(C)=C/CC[C@]1(C)CCc2c3c(cc(C)c2O1)OCN(CCCCCCO)C3 | -84.5% | 2370 nM | 629 nM | 1240 nM | 1760 nM | -98% | -0.37% | -49.6% | -39.7% | 4880 nM | -90.8% | 609 nM | -80.2% | -1.37% | 1110 nM | 4570 nM | 33.4% | 90.5% | 20.9% | 75.8% | growth at 10 µM (HCT-15): 5.75%; GI50 (TK-10): 2540 nM; GI50 (786-0 [5]): 1740 nM; GI50 (OVCAR-5 [6]): 2550 nM
2 | CC(C)=CCC/C(C)=C/CC/C(C)=C/CC[C@]1(C)CCc2c3c(cc(C)c2O1)OCN(CCCCCCCCO)C3 | -90.7% | 1280 nM | 591 nM | 1510 nM | 3940 nM | -95.3% | -81.6% | -89.2% | -97.6% | 4710 nM | -86.9% | 784 nM | -83.1% | -61.4% | 1220 nM | 4400 nM | -70.8% | 99% | 19.1% | -15.3% | growth at 10 µM (HCT-15): -10.9%; GI50 (TK-10): 4640 nM; GI50 (786-0 [5]): 2710 nM; GI50 (OVCAR-5 [6]): 2730 nM
3 | CC(C)=CCC/C(C)=C/CC/C(C)=C/CC[C@]1(C)CCc2c3c(cc(C)c2O1)OCN(CCCO)C3 | -29% | 1930 nM | 1560 nM | 1630 nM | 2010 nM | 16.6% | -72.9% | -50.7% | 42.5% | 1460 nM | -89.8% | 2100 nM | -78.5% | 33.9% | 2160 nM | 1880 nM | 40.4% | 64.2% | 57.5% | 93% | growth at 10 µM (HCT-15): 0.85%; GI50 (TK-10): 2060 nM; GI50 (786-0 [5]): 1860 nM; GI50 (OVCAR-5 [6]): 1770 nM
